Compound activity from PubChem BioAssay.
This is a sample that favours compounds with a hit; in the whole collection about 4.8% have one here.
Jurkat NFkB inh – inhibitors of the PMA/ionomycin-induced NF-kB reporter in Jurkat cells | hit rate 0.53% among 330,000 | PMA/ionomycin-induced NF-kB luciferase reporter, luminescence | inhibition, % at 4 µM; in the data active = inhibition above about 50%
HSF1 activator – increases HSF-1 driven luciferase reporter signal. NIH3T3-HGL HSF-1 luciferase reporter, MG132, 8 h; 100% = twice DMSO control signal. activation, % at 9 µM. hit rate 1.7% among 300,000. AID 504408;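 active = mean replicate activation of at least 50% with a set share of replicates each reaching 50%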;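 note: 0% = median of the neutral control wells and 100% = twice that signal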
GPR7 antagonist – blocks human GPR7 receptor signaling; hit rate 1.1% among 290,000; inhibition, % at 4.4 µM; GPR7-expressing cells, fluorescence antagonist assay; AID 1861; P48145; in the data active = inhibition above about 16%, passing the limit was not always enough;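 note: cells stimulated with the agonist NPW; 0% = agonist with vehicle and 100% = vehicle without agonist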
Target sequence (P48145 whole entry, looked up): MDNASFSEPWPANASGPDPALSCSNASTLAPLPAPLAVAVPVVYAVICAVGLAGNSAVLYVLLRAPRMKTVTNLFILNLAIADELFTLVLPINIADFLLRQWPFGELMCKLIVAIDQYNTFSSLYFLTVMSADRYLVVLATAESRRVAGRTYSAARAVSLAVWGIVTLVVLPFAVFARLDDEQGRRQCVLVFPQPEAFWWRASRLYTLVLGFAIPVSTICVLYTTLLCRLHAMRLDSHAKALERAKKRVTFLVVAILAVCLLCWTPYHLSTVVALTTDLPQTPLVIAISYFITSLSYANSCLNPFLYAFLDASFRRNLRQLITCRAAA
HSF1 inh – HSF1 inhibition. activity change, negative = inhibition, % at 7.5 µM (by protocol). AID 2098. hit rate 0.77% among 300,000. NIH3T3-HGL HSE-luciferase, MG132-induced, luminescence 8 h; stronger effect = lower value;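 active = more than half of replicate wells show activity change below -50%, luminescence cut by over half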;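 note: luciferase reports HSF-1 transcriptional activity via heat shock element; 0% = median of DMSO wells and -100% = zero luminescence signal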
697 NFkB inh – lowers PMA/ionomycin-induced NF-kB signal in 697 B cells. hit rate 0.33% among 330,000. inhibition, % at 4 µM. 697 B-cell NF-kB luciferase reporter, 16 h; in the data active = inhibition above about 35%
T cruzi repl – blocks replication of Trypanosoma cruzi. inhibition, % (no concentration beside the values). AID 1885. T. cruzi beta-gal in NIH3T3, luminescence, 90 h. hit rate 1.4% among 300,000;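 active = mean inhibition across valid replicates above about 55%, limit read from the data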;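 note: signal also drops with host cell toxicity which is not excluded here; 0% = plate median of DMSO wells and 100% = zero luminescence signal; higher percent means less beta-gal luminescence so fewer parasites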
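System: Mouse NIH/3T3 fibroblasts infected with β-gal-expressing T. cruzi Tulahuen C4 | Quantity: NIH/3T3 cells, 5,000 per well | Reagent: 5000 reporter trypomastigotes per well | Dosing: Compound pinned at 50 nL/well, DMSO | Schedule: 3 h host attachment, then at least 90 h co-culture | Detection: GalScreen luminescence, 60 min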
Active calls of the source: *; ? = inconclusive; / = no result shown; ! = not confirmed by another sample.

SMILES	Jurkat NFkB inh	HSF1 activator	GPR7 antagonist	HSF1 inh	697 NFkB inh	T cruzi repl
CN(C)c1ccc(C2NC(=O)c3ccccc3N2)cc1 (stereo not given)	-107.5	78.2*	14.2	53.6	-165.0	10.5
CC(C)C(C(=O)NCc1ccco1)N(CC1CCCO1)C(=O)CNS(=O)(=O)c1ccccc1 (stereo not given)	5.9	-9.4	-17.9	1.5	19.2	-5.2
c1ccc(-c2ccc(C(c3ccccc3)n3ccnc3)cc2)cc1 (stereo not given)	/	-13.3	35.6*!	6.0	/	32.9
COc1ccccc1C1CC(c2ccc(F)cc2)Nc2ncnn21 (stereo not given)	-10.6	-0.8	14.9	-8.9	-34.9	2.1
c1cncc(-c2nc(NCCCN3CCOCC3)c3c4c(sc3n2)CCC4)c1	-30.7	-8.5	-13.2	-0.1	-21.5	73.3*
Cc1ccc(OCC(O)Cn2c3ccccc3c3ccccc32)cc1 (stereo not given)	9.9	10.2	-26.1	7.9	-14.5	15.6
CNC(=O)OC(C)CNS(=O)(=O)c1ccc(C)cc1 (stereo not given)	3.2	-6.2	-6.8	-0.4	21.6	-17.6
CCC(=O)NC(Nc1nc(C)cs1)(C(=O)OC)C(F)(F)F (stereo not given)	-14.5	1.8	-14.3	-3.9	20.0	-7.5
N#CC(=C1CCCC1)c1nc(-c2ccccc2)cs1	-148.4	85.6*	-11.8	47.1	-228.6	1.1
O=C(CSc1nnc(CNC(=O)c2ccccc2)o1)NCc1ccc2c(c1)OCO2	18.4	-9.5	-10.6	-3.1	1.2	0.1
Cc1cc(O)c(Sc2ccc(Cl)cc2)c(=O)[nH]1	10.4	18.7	/	-0.6	19.5	-7.8
O=C(O)C1CCCCC1C(=O)Nc1ccc2c(c1)CCC2 (stereo not given)	9.3	122.7*	-9.7	83.8	14.7	-17.6
CCn1nnc(NC(=O)c2sc3ccccc3c2Cl)n1	-45.5	73.6*	-9.2	43.1	-33.6	-4.0
CCn1c2c(c(=N)c3c1CCC3)CCCC2	41.3	-1.8	-6.5	-11.0	-8.7	-3.2
NS(=O)(=O)c1ccc(Nc2nc(-c3cccc([N+](=O)[O-])c3)cs2)cc1	3.1	-7.8	6.7	-4.6	14.5	57.8*
CSc1ccc(CNC(=O)CCn2ccc3cc(S(=O)(=O)N4CCCC4)ccc32)cc1	-5.3	3.9	5.6	8.6	1.8	4.9
C=CCn1c(=NC(=O)c2cc(-c3cccs3)nc3ccccc23)sc2cc(S(N)(=O)=O)ccc21	-2.1	38.4	-2.3	17.3	10.8	46.5
CC(C)C[C@@H](C(=O)NC1CCN(Cc2ccccc2)CC1)N1C(=O)N2CCc3c([nH]c4ccccc34)[C@@]2(C)C1=O	14.2	17.8	20.6	2.5	-0.6	65.0*
CCCCCCOC(=O)C(C#N)c1nc2ccccc2nc1N1CCN(C)CC1 (stereo not given)	2.2	19.0	3.6	7.9	4.5	67.7*
CCN1CCN(CC(=O)N2CCCC(C(=O)c3ccc(Oc4ccccc4)cc3)C2)CC1 (stereo not given)	-14.1	/	-0.1	/	-38.7	71.9*
Cc1nn(C(C)C(=O)N2CCCC2)c(=O)c2nn(-c3ccccc3)c(C)c12 (stereo not given)	-6.5	14.4	-0.5	-3.2	-18.5	55.8*
C/C(Cn1nnc([N+](=O)[O-])n1)=N\NC(=O)c1cccc(Cl)c1	14.4	37.2	-14.2	-1.0	15.4	56.9*
Cc1c(C)n(Cc2ccccc2)c2ncnc(Cl)c12	16.1	9.8	-16.2	-4.7	-24.5	4.4
Cc1ccc(NC(=S)N/C(=N/S(=O)(=O)c2ccccc2)c2ccccc2)cc1	-53.9	28.2	-8.4	19.6	-57.1	-24.4
CC1(C(=O)O)C=CC2(CCCCC2)N1C(=O)c1ccccc1 (stereo not given)	2.9	-4.8	-12.8	-0.2	9.2	-8.9
SMILES	Jurkat NFkB inh	HSF1 activator	GPR7 antagonist	HSF1 inh	697 NFkB inh	T cruzi repl
O=c1[nH]c(-c2ccccn2)nc2sc(-c3ccccc3)cc12	/	?	3.1	67.8	/	54.8*
CC1CCCN(C(=O)C(=O)c2cn(CC(=O)N3CCCCCC3)c3ccccc23)C1 (stereo not given)	-0.6	10.7	-0.4	-1.0	-5.9	61.9*
Cc1c(Cl)cccc1NC(=S)N=Nc1c(O)n(CN2CCOCC2)c2ccccc12	-3.6	1.4	-13.9	-1.1	-1.1	62.6*
Cc1ccc(C)c(-c2csc(NC(=O)c3cnccn3)n2)c1	-2.6	-4.2	-2.2	-1.0	-23.6	92.5*
O=C(c1ccccc1)c1cc([N+](=O)[O-])ccc1N1CCCC1	9.6	6.5	-8.6	0.6	-15.3	-6.6
O=C(CCC(=O)N1CCOc2ccccc21)Nc1cc(F)ccc1F	-4.8	8.5	1.4	1.5	-18.5	3.1
NC(=O)c1ccsc1NC(=O)COC(=O)Cc1c[nH]c2ccccc12	2.6	-6.0	/	-3.8	-3.2	-1.0
C[C@@H](C(=O)NC1CCN(Cc2ccccc2)CC1)N1C(=O)N2CCc3c([nH]c4ccccc34)[C@@]2(C)C1=O	6.7	8.4	0.3	-1.6	3.9	59.2*
CCCCn1c(N)c(-c2nc3ccccc3o2)c2c([N+](=O)[O-])nn(CC)c(=O)c21	-8.4	8.2	-7.1	8.1	7.7	26.6
Cc1ccc(C(=O)Nc2cccnc2)cc1Cl	-29.4	-1.1	-5.2	10.3	7.5	-9.9
c1ccc(CSc2ccc(-c3ccccn3)nn2)nc1	-77.9	41.0	-10.9	20.0	-94.9	1.0
COc1ccccc1NS(=O)(=O)c1cc(NC(=O)Nc2ccc(Cl)cc2Cl)ccc1N1CCCCC1	1.9	-1.5	-6.1	7.3	10.4	59.4*
COc1ccc(CNC(C)CCc2ccccc2)cc1 (stereo not given)	0.0	-75.3	-7.3	-66.9*	-13.6	22.9
O=C(CCC1CCCCC1)Nc1ccccc1O	-83.6	58.9*	-6.6	45.3	-72.3	-4.3
COc1ccc(F)cc1C(=O)C1CCCN(Cc2ccc3c(c2)OCCO3)C1 (stereo not given)	4.8	7.7	-10.0	3.8	-7.5	41.0
CC(=O)N1CCN(S(=O)(=O)c2cccc(C(=O)Nc3ccccc3N3CCCCC3)c2)CC1	-9.2	/	/	/	6.0	/
C/C(=N/NC(=O)c1ccoc1C)C12CC3CC(CC(C3)C1)C2	-8.1	59.3*	7.1	36.4	-5.1	-2.6
O=C(Nc1ccccc1[N+](=O)[O-])c1cccc(N2C(=O)CCC2=O)c1	5.0	54.4*	-0.1	18.0	4.2	-5.9
O=c1cc(-c2ccc(O)c(O)c2)oc2c1ccc1ccccc12	-15.3	/	/	/	-49.3	/
COc1ccc(C2CC(c3cccs3)=NN2C(=O)CCl)cc1OC (stereo not given)	2.8	?	-1.1	35.9	-45.7	61.7*
Cc1ccn2cc(CSc3ccccc3)nc2c1	-114.5	52.9*	2.2	41.7	-121.5	-17.6
CCC(C)(CC(=O)O)CC(=O)Nc1cc(C(F)(F)F)cc(C(F)(F)F)c1 (stereo not given)	0.6	4.7	1.7	-2.1	-23.0	-13.4
O=[N+]([O-])c1ccc2nc(-c3ccccc3)oc2c1	-60.2	61.7*	-10.8	23.9	-64.7	11.1
COc1ccc(N=C(NN)c2ccc3ccccc3n2)cc1	-32.4	-65.1	3.6	-60.6*	-126.1	2.1
CS(=O)(=O)N(CC(=O)O)c1ccc(C23CC4CC(CC(C4)C2)C3)cc1	12.0	-71.9	-6.0	-65.2*	10.6	-11.3
